# Values joined by “and” are separate entries in the source; they are usually repeats but may differ in a detail not shown here. Equal values may be shown once.
# Tests used:
# [1] = species: Canis familiaris; assay: In vitro electrophysiological evaluation in canine cardiac Purkinje fibres reported as maximum percent change Vmax concentration range of 0.1-100 uM; Minimal (<10% decrease or increase in Vmax).; assay type: functional; settings: Canis lupus familiaris; Purkinje fiber
# How it was run: (§1)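 Canine cardiac Purkinje fibres, intracellular microelectrode recording, paced at a basic cycle length of 1 s. APD95 and Vmax read simultaneously. Compound: 10 mM stock in deionized water, diluted into Tyrode's solution, tested over the stated concentration range. Each fibre used once as its own control. Result is % change from control, given at 10 µM or as the maximum with its concentration. M = <10% decrease or an increase in Vmax.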
# [2] = species: Canis familiaris; assay: In vitro electrophysiological evaluation in canine cardiac ventricular muscle reported as % change for the functional refractory period (FRP) at 10 uM at concentration range of 0.1-100 uM; parameters: species or system Canis lupus familiaris, Muscle tissue
# How it was run: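 Canine right ventricle and papillary muscle strips in oxygenated Tyrode's solution, fitted with stimulating and recording electrodes. The extra-stimulus conduction-interval method was adapted for in vitro use. FRP and CT were read from a conduction-interval curve before and after various compound concentrations, and expressed as percent change from control. Compounds were taken from 10 mM deionized-water stock into Tyrode's. Each strip was used once as its own control.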
# [3] = species: Canis familiaris; assay: In vitro electrophysiological evaluation in canine cardiac Purkinje fibres reported as % change for action potential duration at a concentration of 10 uM; assay type: functional, Canis lupus familiaris, Purkinje fiber; how it was run: as §1
# [4] = species: Canis familiaris; assay: In vitro electrophysiological evaluation in canine cardiac Purkinje fibres reported as percent change Vmax at 10 uM at concentration range of 0.1-100 uM; Minimal (<10% decrease or increase in Vmax).; assay type: functional, organism-based; settings: Canis lupus familiaris, Purkinje fiber; how it was run: as §1
# [5] = species: Canis familiaris; assay: (§2) In vitro electrophysiological activity in canine cardiac occurred is 100.; assay type: functional, Canis lupus familiaris, Heart
# [6] = species: Canis familiaris; assay: In vitro electrophysiological evaluation in canine cardiac Purkinje fibres reported as percent change Vmax at 10 uM at concentration range of 1-30 uM; Minimal (<10% decrease or increase in Vmax).; assay type: functional; settings: Canis lupus familiaris, Purkinje fiber
# [7] = species: Canis familiaris; assay: as §2; assay type: functional, Canis lupus familiaris, Heart; remark: listed apart in the source
# [8] = species: Canis familiaris; assay: (§3) In vitro electrophysiological evaluation in canine cardiac occurred is 100.; assay type: functional; settings: Canis lupus familiaris; Heart
# [9] = species: Canis familiaris; assay: as §2; assay type: functional, Canis lupus familiaris, Heart; remark: listed apart in the source
# [10] = species: Canis familiaris; assay: In vitro electrophysiological evaluation in canine cardiac ventricular muscle reported as maximum % change for conduction time(CT) at 0.1-100 uM concentration range; Minimal (<10% decrease or increase in […]).; assay type: functional, Canis lupus familiaris, Muscle tissue
# How it was run: (§4)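 Canine right ventricular/papillary muscle strips in oxygenated Tyrode's, extracellular extra-stimulus conduction-interval method. FRP and CT are read from conduction-interval curves before and during rising concentrations. Compound is a 10 mM aqueous stock diluted into Tyrode's. Each strip is used once as its own control. Readouts are percent change from control at 10 μM, plus the maximum change with its concentration.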
# [11] = species: Canis familiaris; assay: as §3; assay type: functional; settings: Canis lupus familiaris; Heart; remark: listed apart in the source
# [12] = species: Canis familiaris; assay: as §2; assay type: functional, Canis lupus familiaris, Heart; remark: listed apart in the source
# [13] = species: Canis familiaris; assay: In vitro electrophysiological evaluation in canine cardiac ventricular muscle reported as % change for conduction time(CT) at 10 uM at 0.1-100 uM concentration range; Minimal (<10% decrease or increase in […]).; assay type: functional, Canis lupus familiaris, Muscle tissue; how it was run: as §4
# [14] = species: Canis familiaris; assay: In vitro electrophysiological evaluation in canine cardiac ventricular muscle reported as maximum % change for functional refractory period (FRP) at 0.1-100 uM concentration range; concentration at which it occurred is 100.; parameters: species or system Canis lupus familiaris, Muscle tissue
# [15] = species: Canis familiaris; assay: In vitro electrophysiological evaluation in canine cardiac Purkinje fibres reported as % change for action potential duration at 10 uM at 1-30 uM concentration range; assay type: functional, Canis lupus familiaris, Purkinje fiber
# How it was run: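 Canine cardiac Purkinje fibers, intracellular recording, paced at a basic cycle length of 1 s. APD95 and Vmax are recorded together across cumulative concentrations. Compound is a 10 mM aqueous stock diluted into Tyrode's solution. Each fiber is used once as its own control. Readouts are percent change from control at 10 μM, and the maximum change with the concentration where it occurred.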
# [16] = species: Canis familiaris; assay: In vitro electrophysiological evaluation in canine cardiac Purkinje fibres reported as percent change Vmax at 10 uM at concentration range of 5-100 uM; Minimal (<10% decrease or increase in Vmax).; assay type: functional; settings: Canis lupus familiaris, Purkinje fiber
# [17] = system: Canis familiaris; assay: Effective dose administered intravenously to elicit Antiarrhythmic efficacy in anesthetized dogs was reported; Number of animals effective at that dose is 1.; assay type: functional, Canis lupus familiaris, Heart
# How it was run: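 Dogs are anesthetized and the chest reopened. Stimulating and recording electrodes go on the myocardium. Reproducible PES-induced sustained VT or VF is confirmed first; SVT is ended by burst pacing and VF by DC countershock. Compound is given iv in 0.9% saline and inducibility retested. A dose counts as effective when SVT/VF cannot be reinduced in two of three animals.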
# [18] = species: Canis familiaris; assay: as §3; assay type: functional; settings: Canis lupus familiaris; Heart; remark: listed apart in the source
compound,measurement,setting,value
CCN(CC)CC(=O)Nc1c(C)cccc1C [LIDOCAINE],Vmax,[1],< 10%
same,FRP,[2],6% and 4% and 2%
same,APD95,[3],-23%
same,Vmax,[4],< 10%
same,APD95,[5],-33%
same,Vmax,[6],< 10%
same,APD95,[7],-48%
same,Vmax,[8],-11%
same,APD95,[9],-43%
same,CT,[10],<10%
same,Vmax,[11],-42%
same,APD95,[12],-43%
same,CT,[13],<10%
same,FRP,[14],23% and 8% and 18%
same,APD95,[15],-30%
same,Vmax,[16],< 10%
same,Effective dose,[17],3 mg/kg
same,Vmax,[18],-10%

# — ChEMBL document CHEMBL1123566, “Synthesis and cardiac electrophysiological activity of 2- and 3-[(substituted phenyl)alkyl]quinuclidines. Structure-activity relationships” (1987)
